Active and inactive are the calls of the source. The rule behind the calls is not given here.
How the values were obtained:
Bacillus subtilis [1] = test: Antimicrobial activity against Bacillus subtilis LMA0011 at 50 ug/8 mm disk after 18 hrs by paper disk method; format: functional
Outline: (§1)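 Disk diffusion: 25 or 50 µg sample in acetone (20 µL) on air-dried 8 mm paper disk, placed on agar seeded with organism; plates held overnight at 4 °C for diffusion, then 37 °C for 18 h. Read-out: diameter of clear inhibition zone; triplicate.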

Staphylococcus aureus [2] = test: Antimicrobial activity against Staphylococcus aureus AHU1142 at 25 ug/8 mm disk after 18 hrs by paper disk method; format: functional; outline: as §1
Pseudomonas fluorescens [3] = test: Antimicrobial activity against Pseudomonas fluorescens AHU1719 at 25 ug/8 mm disk after 18 hrs by paper disk method; format: functional; outline: as §1
Pseudomonas fluorescens [4] = test: Antimicrobial activity against Pseudomonas fluorescens AHU1719 at 50 ug/8 mm disk after 18 hrs by paper disk method; format: functional; outline: as §1
Staphylococcus aureus [5] = test: Antimicrobial activity against Staphylococcus aureus AHU1142 at 50 ug/8 mm disk after 18 hrs by paper disk method; format: functional; outline: as §1
Escherichia coli [6] = test: Antimicrobial activity against Escherichia coli AHU1714 at 50 ug/8 mm disk after 18 hrs by paper disk method; format: functional; outline: as §1
Escherichia coli [7] = test: Antimicrobial activity against Escherichia coli AHU1714 at 25 ug/8 mm disk after 18 hrs by paper disk method; format: functional; outline: as §1
Cladosporium herbarum = test: Antifungal activity against Cladosporium herbarum AHU9262 after 3 days by TLC plate assay; format: functional, organism-based
Outline: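 TLC bioautography: EtOAc extract of culture filtrate (equivalent to 0.25 mL medium) developed in CHCl3–MeOH 25:1, sprayed with C. herbarum spore suspension, incubated 25 °C under humid conditions for 3 days; inhibitory zones matched to UV 254 nm spots.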

Bacillus subtilis [8] = test: Antimicrobial activity against Bacillus subtilis LMA0011 at 25 ug/8 mm disk after 18 hrs by paper disk method; format: functional; outline: as §1
Bacillus subtilis [9] = test: Antimicrobial activity against Bacillus subtilis LMA0011 at 12.5 ug/8 mm disk after 18 hrs by paper disk method; format: functional
Outline: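 Positive-control disk diffusion: pentachlorophenol 12.5 µg on 8 mm paper disk on seeded agar; overnight at 4 °C, then 37 °C for 18 h; clear inhibition-zone diameter measured; triplicate.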

| Structure (SMILES) | inhibition zone (IZ) (Bacillus subtilis [1]) [mm] | inhibition zone (IZ) (Staphylococcus aureus [2]) [mm] | inhibition zone (IZ) (Pseudomonas fluorescens [3]) [mm] | inhibition zone (IZ) (Pseudomonas fluorescens [4]) [mm] | inhibition zone (IZ) (Staphylococcus aureus [5]) [mm] | inhibition zone (IZ) (Escherichia coli [6]) [mm] | inhibition zone (IZ) (Escherichia coli [7]) [mm] | Activity (Cladosporium herbarum) | inhibition zone (IZ) (Bacillus subtilis [8]) [mm] | inhibition zone (IZ) (Bacillus subtilis [9]) [mm] |
| --- | --- | --- | --- | --- | --- | --- | --- | --- | --- | --- |
| Cc1cc2c(cc1O)[C@@]1(C)[C@H](O)C[C@@](O)(O2)C1(C)C [ENOKIPODIN C] | 26 | 18 | 0 | 0 | 21.2 | 0 | 0 | Active | 20 | – |
| CC1=CC(=O)C([C@@]2(C)[C@H](O)CC(=O)C2(C)C)=CC1=O [ENOKIPODIN D] | 16 | 0 | – | – | 11.6 | 0 | 0 | Active | 11 | – |
| CC1=CC(=O)C([C@@]2(C)CCC(=O)C2(C)C)=CC1=O [ENOKIPODIN B] | 21 | 0 | – | – | 14 | 0 | 0 | Active | 17 | – |
| Cc1cc2c(cc1O)[C@@]1(C)CC[C@@](O)(O2)C1(C)C [ENOKIPODIN A] | 32.6 | 19.2 | 0 | 0 | 25.2 | 0 | 0 | Active | 28 | – |
| Oc1c(Cl)c(Cl)c(Cl)c(Cl)c1Cl [PENTACHLOROPHENOL] | – | – | – | – | – | – | – | – | 31 | 26.6 |

Source: ChEMBL document CHEMBL1155725, “Antimicrobial cuparene-type sesquiterpenes, enokipodins C and D, from a mycelial culture of Flammulina velutipes” (2001)
